From publication PMC9893515 (Bioorganic chemistry, 2021)
Read-outs that look alike come from different tables or passages of the source.

Molecular target: T1, recombinant human TDP2 (Homo sapiens, UniProt O95551)
T1 sequence (O95551 1-362): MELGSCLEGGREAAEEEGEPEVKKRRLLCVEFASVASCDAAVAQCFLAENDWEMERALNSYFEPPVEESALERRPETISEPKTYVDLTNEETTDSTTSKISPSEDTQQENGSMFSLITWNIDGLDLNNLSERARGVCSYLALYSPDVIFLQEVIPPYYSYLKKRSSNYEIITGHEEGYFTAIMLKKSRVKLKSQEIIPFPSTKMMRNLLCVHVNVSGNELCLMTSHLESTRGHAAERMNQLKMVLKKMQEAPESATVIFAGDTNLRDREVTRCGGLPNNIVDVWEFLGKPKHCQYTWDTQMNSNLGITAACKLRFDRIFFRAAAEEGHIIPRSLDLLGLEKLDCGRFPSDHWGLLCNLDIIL
Test: Recombinant TDP2 assay
Format: biochemical
Outline: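 Human recombinant TDP2 (25 pM) with 1 nM 18-mer 5'-phosphotyrosyl ssDNA, 3'-α32P-cordycepin-labelled. Reaction ran 15 min at room temperature in Tris-HCl pH 7.5, KCl, MgCl2, EDTA, DTT, BSA and Tween 20. Stopped with formamide loading buffer, then 16% denaturing PAGE and phosphorimaging densitometry of product. […] IC50 is 50% enzyme inhibition.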

Row | Compound | IC50 [µM] | IC50 (read-out: TDP2 inhibitory activity IC50, mean ± SD from at least three independent experiments, recombinant TDP2) [µM]
1 | CCOC(=O)c1c(C)oc2c1C(=O)c1ccccc1C2=O [Compound 11, Ethyl 2-methyl-4,9-dioxo-4,9-dihydronaphtho[2,3-b]furan-3-carboxylate] | > 111 | –
2 | CCOC(=O)c1c(C)oc2c1C(=O)c1cnccc1C2=O [Compound 12, Ethyl 2-methyl-4,9-dioxo-4,9-dihydrofuro[2,3-g]isoquinoline-3-carboxylate] | 32 ± 3.2 | –
3 | CCOC(=O)c1c(C)oc2c1C(=O)c1ccncc1C2=O [Compound 13, Ethyl 2-methyl-4,9-dioxo-4,9-dihydrofuro[3,2-g]isoquinoline-3-carboxylate] | > 111 | –
4 | CCOC(=O)c1c(C)oc2c1C(=O)c1nccnc1C2=O [Compound 14, Ethyl 7-methyl-5,9-dioxo-5,9-dihydrofuro[2,3-g]quinoxaline-8-carboxylate] | 61 ± 43 | –
5 | CCOC(=O)c1c(C)oc2c1C(=O)c1nc3ccccc3cc1C2=O [Compound 16, Ethyl 2-methyl-4,11-dioxo-4,11-dihydrofuro[2,3-b]acridine-3-carboxylate] | > 111 | –
6 | CCOC(=O)c1c(C)oc2c1C(=O)c1nc(Cl)ccc1C2=O [Compound 19, Ethyl-6-chloro-2-methyl-4,9-dioxo-4,9-dihydrofuro[2,3-g]quinoline-3-carboxylate] | 94 ± 29 | –
7 | CCOC(=O)c1c(C)oc2c1C(=O)c1ccc(Cl)nc1C2=O [Compound 20, Ethyl-7-chloro-2-methyl-4,9-dioxo-4,9-dihydrofuro[3,2-g]quinoline-3-carboxylate] | > 111 | –
8 | CCOC(=O)c1c(C)oc2c1C(=O)c1nc(C)ccc1C2=O [Compound 21, Ethyl-2,6-dimethyl-4,9-dioxo-4,9-dihydrofuro[2,3-g]quinoline-3-carboxylate] | 21 ± 5.5 | –
9 | CCOC(=O)c1c(C)oc2c1C(=O)c1ccc(C)nc1C2=O [Compound 22, Ethyl-2,7-dimethyl-4,9-dioxo-4,9-dihydrofuro[3,2-g]quinoline-3-Carboxylate] | > 111 | –
10 | CCOC(=O)c1c(C)oc2c1C(=O)c1nc(N(C)C)ccc1C2=O [Compound 23, Ethyl-6-(dimethylamino)-2-methyl-4,9-dioxo-4,9-dihydrofuro[2,3-g]quinoline-3-carboxylate] | 37 ± 7 | –
11 | CCOC(=O)c1c(C)oc2c1C(=O)c1nc(N3CCCCC3)ccc1C2=O [Compound 24, Ethyl-2-methyl-4,9-dioxo-6-(piperidin-1-yl)-4,9-dihydrofuro[2,3-g]quinoline-3-carboxylate] | 44 ± 2 | –
12 | CCOC(=O)c1c(C)oc2c1C(=O)c1nc(N3CCN(C)CC3)ccc1C2=O [Compound 25, Ethyl-2-methyl-6-(4-methylpiperazin-1-yl)-4,9-dioxo-4,9-dihydrofuro[2,3-g]quinoline-3-carboxylate] | > 111 | –
13 | C#CCN(C)c1ccc2c(n1)C(=O)c1c(oc(C)c1C(=O)OCC)C2=O [Compound 26, Ethyl-2-methyl-6-(methyl(prop-2-yn-1-yl)amino)-4,9-dioxo-4,9-dihydrofuro[2,3-g]quinoline-3-carboxylate] | > 111 | –
14 | CCOC(=O)c1c(C)oc2c1C(=O)c1nc(-c3ccc(OC)cc3)ccc1C2=O [Compound 27, Ethyl6-(4-methoxyphenyl)-2-methyl-4,9-dioxo-4,9-dihydrofuro[2,3-g]quinoline-3-carboxylate] | > 111 | –
15 | CCOC(=O)c1c(C)oc2c1C(=O)c1nc(-c3ccco3)ccc1C2=O [Compound 28, Ethyl-6-(furan-2-yl)-2-methyl-4,9-dioxo-4,9-dihydrofuro[2,3-g]quinoline-3-carboxylate] | > 111 | –
16 | CCOC(=O)c1c(C)oc2c1C(=O)c1ccc(N(C)C)nc1C2=O [Compound 30, Ethyl-7-(dimethylamino)-2-methyl-4,9-dioxo-4,9-dihydrofuro[3,2-g]quinoline-3-carboxylate] | > 111 | –
17 | CCOC(=O)c1c(C)oc2c1C(=O)c1ccc(N3CCCCC3)nc1C2=O [Compound 31, Ethyl-2-methyl-4,9-dioxo-7-(piperidin-1-yl)-4,9-dihydrofuro[3,2-g]quinoline-3-carboxylate] | > 111 | –
18 | CCOC(=O)c1c(C)oc2c1C(=O)c1ncc(C)cc1C2=O [Compound 33, Ethyl-2,7-dimethyl-4,9-dioxo-4,9-dihydrofuro[2,3-g]quinoline-3-carboxylate] | > 111 | –
19 | CCOC(=O)c1c(C)oc2c1C(=O)c1nccc(-c3ccccc3[N+](=O)[O-])c1C2=O [Compound 34, Ethyl-2-methyl-8-(2-nitrophenyl)-4,9-dioxo-4,9-dihydrofuro[2,3-g]quinoline-3-carboxylate] | > 111 | –
20 | CCOC(=O)c1ccnc2c1C(=O)c1oc(C)c(C(=O)OCC)c1C2=O [Compound 35, Diethyl-2-methyl-4,9-dioxo-4,9-dihydrofuro[2,3-g]quinoline-3,8-dicarboxylate] | 69 ± 3.1 | –
21 | CCOC(=O)c1c(C)oc2c1C(=O)c1nccc(CC)c1C2=O [Compound 36, Ethyl-8-ethyl-2-methyl-4,9-dioxo-4,9-dihydrofuro[2,3-g]quinoline-3-carboxylate] | 28 ± 1.3 | –

Row | Compound | IC50 [µM] | IC50 (read-out: TDP2 inhibitory activity IC50, mean ± SD from at least three independent experiments, recombinant TDP2) [µM]
22 | CCOC(=O)c1c(C(C)C)oc2c1C(=O)c1ncccc1C2=O [Compound 39, Ethyl 2-isopropyl-4,9-dioxo-4,9-dihydrofuro[2,3-g]quinoline-3-carboxylate] | 25 ± 7.7 | –
23 | CCOC(=O)c1c(C(C)C)oc2c1C(=O)c1cccnc1C2=O [Compound 40, Ethyl 2-isopropyl-4,9-dioxo-4,9-dihydrofuro[3,2-g]quinoline-3-carboxylate] | > 111 | –
24 | CCOC(=O)c1c(-c2ccccc2)oc2c1C(=O)c1ncccc1C2=O [Compound 41, Ethyl 4,9-dioxo-2-phenyl-4,9-dihydrofuro[2,3-g]quinoline-3-carboxylate] | 28 ± 6.4 | –
25 | CCOC(=O)c1c(-c2ccccc2)oc2c1C(=O)c1cccnc1C2=O [Compound 42, Ethyl 4,9-dioxo-2-phenyl-4,9-dihydrofuro[3,2-g]quinoline-3-carboxylate] | 47 ± 24 | –
26 | CCOC(=O)c1c(CBr)oc2c1C(=O)c1ncccc1C2=O [Compound 43, Ethyl 2-(bromomethyl)-4,9-dioxo-4,9-dihydrofuro[2,3-g]quinoline-3-carboxylate] | 21 ± 5.5 | –
27 | CCOC(=O)c1c(C(Br)Br)oc2c1C(=O)c1ncccc1C2=O [Compound 44, Ethyl 2-(dibromomethyl)-4,9-dioxo-4,9-dihydrofuro[2,3-g]quinoline-3-carboxylate] | 27 ± 2.5 | –
28 | CCOC(=O)c1c(CN2CCN(C(C)=O)CC2)oc2c1C(=O)c1ncccc1C2=O [Compound 45, Ethyl 2-((4-acetylpiperazin-1-yl)methyl)-4,9-dioxo-4,9-dihydrofuro[2,3-g]qui noline-3-carboxylate] | 31 ± 4.2 | –
29 | CCOC(=O)c1c(CN2CCOCC2)oc2c1C(=O)c1ncccc1C2=O [Compound 46, Ethyl 2-(morpholinomethyl)-4,9-dioxo-4,9-dihydrofuro[2,3-g]quinoline-3-ca rboxylate] | 22 ± 6.4 | –
30 | CCOC(=O)c1c(CN2CCSCC2)oc2c1C(=O)c1ncccc1C2=O [Compound 47, Ethyl 4,9-dioxo-2-(thiomorpholinomethyl)-4,9-dihydrofuro[2,3-g]quinoline3-carboxylate] | 31 ± 6.4 | –
31 | CCOC(=O)c1c(C=O)oc2c1C(=O)c1ncccc1C2=O [Compound 49, Ethyl-2-formyl-4,9-dioxo-4,9-dihydrofuro[2,3-g]quinoline-3-carboxylate] | 5.2 ± 4.1 | –
32 | CCOC(=O)c1noc2c1C(=O)c1cnccc1C2=O [Compound 50, Ethyl-4,9-dioxo-4,9-dihydroisoxazolo[5,4-g]isoquinoline-3-carboxylate] | 5.4 ± 0.8 | –
33 | CCOC(=O)c1noc2c1C(=O)c1ccncc1C2=O [Compound 51, Ethyl 4,9-dioxo-4,9-dihydroisoxazolo[4,5-g]isoquinoline-3-carboxylate] | 12 ± 2.4 | –
34 | CCOC(=O)c1noc2c1C(=O)c1nccnc1C2=O [Compound 52, Ethyl-4,9-dioxo-4,9-dihydroisoxazolo[4,5-g]quinoxaline-3-carboxylate] | – | 9.3 ± 2.7
35 | CC(C)(C)OC(=O)c1noc2c1C(=O)c1ncccc1C2=O [Compound 54, Tert-butyl 4,9-dioxo-4,9-dihydroisoxazolo[5,4-g]quinoline-3-carboxylate] | 3.1 ± 0.43 | –
36 | CC(C)(C)OC(=O)c1noc2c1C(=O)c1cccnc1C2=O [Compound 55, Tert-butyl 4,9-dioxo-4,9-dihydroisoxazolo[4,5-g]quinoline-3-carboxylate] | 3.3 ± 0.65 | –
37 | O=C(OCCc1ccc(Cl)cc1)c1noc2c1C(=O)c1ncccc1C2=O [Compound 56, 4-chlorophenethyl 4,9-dioxo-4,9-dihydroisoxazolo[5,4-g]quinoline-3-carboxylate] | 15 ± 1.3 | –
38 | O=C(OCCc1ccc(Cl)cc1)c1noc2c1C(=O)c1cccnc1C2=O [Compound 57, 4-chlorophenethyl 4,9-dioxo-4,9-dihydroisoxazolo[4,5-g]quinoline-3-carboxylate] | 9.9 ± 2.2 | –
39 | O=C(OCC(F)(F)F)c1noc2c1C(=O)c1cccnc1C2=O [Compound 59, 2,2,2-Trifluoroethyl 4,9-dioxo-4,9-dihydroisoxazolo[4,5-g]quinoline-3-carboxylate] | 14 ± 2.9 | –
40 | N#CCCOC(=O)c1noc2c1C(=O)c1cccnc1C2=O [Compound 60, 2-Cyanoethyl 4,9-dioxo-4,9-dihydroisoxazolo[4,5-g]quinoline-3-carboxylate] | 10 ± 1.48 | –
41 | O=C(OCCc1cccc(F)c1)c1noc2c1C(=O)c1cccnc1C2=O [Compound 61, 3-Fluorophenethyl 4,9-dioxo-4,9-dihydroisoxazolo[4,5-g]quinoline-3-carboxylate] | 8.7 ± 0.54 | –
